The values that follow come from article PMC11908206 (bioRxiv, 2025).

For experiment [1], the system named is Apc^Q1405X small intestinal organoids. The experiment can be described thus: RNA-seq and GSEA of ApcQ1405X small intestinal organoids. The format is cell-based, mouse. To be noted: 250nM G007-LK or 500nM TDI-012804, 3 days; for transcriptional response (RNA-seq), Tnks1 KO: ApcQ1405X/Tnks1 KO organoids; for transcriptional response (RNA-seq), Tnks1 WT: ApcQ1405X/Tnks1 WT organoids. The method, boiled down: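 Organoids plated at one six-well per condition in EN medium (basal Advanced DMEM/F12 with EGF 40 ng/ml and LDN 50 nM). Medium contained DMSO or test compound at 250 nM or 500 nM, then harvested for RNA isolation and sequencing.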

In experiment [2] the test system is ApcQ1405X small intestinal organoids. The experiment can be described thus: Organoid viability. The format is cell-based, mouse. As to conditions: all Tnks1 genotypes, 6 days.
For experiment [3] the test system is unchanged. The experiment is described as follows: Organoid viability. To be noted: 250nM. The format is cell-based, mouse. The method, boiled down: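 Mouse ApcQ1405X small-intestinal organoids plated at high density in Matrigel, two wells per condition, in EN medium (EGF 40 ng/ml, LDN 50 nM) containing DMSO or 250 nM compound. Medium changed every 2 days. Every 4 days, alamarBlue added to one well and fluorescence read; the other well passaged 1:2 into the same condition. Run for 20 days; n = 3, mean with SEM.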

The next experiment has as its system OVCAR4 cells. The experiment is described as follows: Colony forming assay, OVCAR4. The format is cell-based, human.
The next experiment has as its system AXIN1 in SW403 cells. The experiment is described as follows: Western blot of AXIN1 in SW403 cells. The format is cell-based, human. As to conditions: SW403 (8p heterozygous), 250nM, 24h. A digest of the protocol:
(§1)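 Cells grown in RPMI-1640 with 10% FBS; 700,000 per well seeded and allowed to adhere 24h. Exposed to 250 nM compound for 24h, then lysed in RIPA buffer on ice for 20 min and cleared at 15,000 rpm for 10 min. 20 µg protein per lane probed for AXIN1; band intensity quantified.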

Experiment [4] has as its system ApcQ1405X/KrasG12D/p53Q97X small intestinal organoids. The experiment can be described thus: Organoid viability. The format is cell-based, mouse. As to conditions: six days.
A further experiment deals with AXIN1 in H23 cells. The experiment is described as follows: Western blot of AXIN1 in H23 cells. As to conditions: 8p diploid H23, 250nM, 24h. The format is cell-based, human. A digest of the protocol:
as §1
For orientation: A western blot detects proteins with antibodies after separation by electrophoresis.

In experiment [5] the test system is TNKS2^WT, TNKS2^L1136Y and TNKS1 SAM-PARP domains. The experiment can be described thus: In vitro PARylation assay with purified SAM-PARP domains. The format is biochemical.
Experiment [6] relates to AXIN1 in TNKS1^KO DLD1 cells. The format is cell-based. To be noted: 24h.
For another experiment, the target named is T1, PARP3 (Homo sapiens, UniProt Q9Y6F1).
T1 sequence (Q9Y6F1 1-533): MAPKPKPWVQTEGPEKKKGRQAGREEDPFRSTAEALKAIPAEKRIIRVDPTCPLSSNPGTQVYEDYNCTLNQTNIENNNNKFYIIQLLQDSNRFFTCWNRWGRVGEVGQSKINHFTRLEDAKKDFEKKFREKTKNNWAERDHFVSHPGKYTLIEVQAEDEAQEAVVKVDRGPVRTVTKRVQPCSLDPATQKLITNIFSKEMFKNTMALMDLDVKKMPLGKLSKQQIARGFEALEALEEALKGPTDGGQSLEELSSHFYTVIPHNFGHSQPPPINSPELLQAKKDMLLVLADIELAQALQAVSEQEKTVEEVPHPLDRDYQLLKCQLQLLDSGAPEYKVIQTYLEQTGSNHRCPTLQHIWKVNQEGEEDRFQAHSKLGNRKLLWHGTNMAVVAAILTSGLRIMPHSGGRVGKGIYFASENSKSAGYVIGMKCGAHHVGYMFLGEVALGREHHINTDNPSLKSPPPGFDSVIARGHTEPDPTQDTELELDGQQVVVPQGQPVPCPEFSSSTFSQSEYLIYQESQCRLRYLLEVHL
The experiment is described as follows: PARP3 inhibition. The format is biochemical. As to conditions: Fig. S9.

In a further experiment the target is PARP1 (Homo sapiens, UniProt P09874). The experiment can be described thus: PARP1 inhibition. The format is biochemical. As to conditions: Fig. S9.
Sequence of PARP1 (P09874 whole entry, species assumed): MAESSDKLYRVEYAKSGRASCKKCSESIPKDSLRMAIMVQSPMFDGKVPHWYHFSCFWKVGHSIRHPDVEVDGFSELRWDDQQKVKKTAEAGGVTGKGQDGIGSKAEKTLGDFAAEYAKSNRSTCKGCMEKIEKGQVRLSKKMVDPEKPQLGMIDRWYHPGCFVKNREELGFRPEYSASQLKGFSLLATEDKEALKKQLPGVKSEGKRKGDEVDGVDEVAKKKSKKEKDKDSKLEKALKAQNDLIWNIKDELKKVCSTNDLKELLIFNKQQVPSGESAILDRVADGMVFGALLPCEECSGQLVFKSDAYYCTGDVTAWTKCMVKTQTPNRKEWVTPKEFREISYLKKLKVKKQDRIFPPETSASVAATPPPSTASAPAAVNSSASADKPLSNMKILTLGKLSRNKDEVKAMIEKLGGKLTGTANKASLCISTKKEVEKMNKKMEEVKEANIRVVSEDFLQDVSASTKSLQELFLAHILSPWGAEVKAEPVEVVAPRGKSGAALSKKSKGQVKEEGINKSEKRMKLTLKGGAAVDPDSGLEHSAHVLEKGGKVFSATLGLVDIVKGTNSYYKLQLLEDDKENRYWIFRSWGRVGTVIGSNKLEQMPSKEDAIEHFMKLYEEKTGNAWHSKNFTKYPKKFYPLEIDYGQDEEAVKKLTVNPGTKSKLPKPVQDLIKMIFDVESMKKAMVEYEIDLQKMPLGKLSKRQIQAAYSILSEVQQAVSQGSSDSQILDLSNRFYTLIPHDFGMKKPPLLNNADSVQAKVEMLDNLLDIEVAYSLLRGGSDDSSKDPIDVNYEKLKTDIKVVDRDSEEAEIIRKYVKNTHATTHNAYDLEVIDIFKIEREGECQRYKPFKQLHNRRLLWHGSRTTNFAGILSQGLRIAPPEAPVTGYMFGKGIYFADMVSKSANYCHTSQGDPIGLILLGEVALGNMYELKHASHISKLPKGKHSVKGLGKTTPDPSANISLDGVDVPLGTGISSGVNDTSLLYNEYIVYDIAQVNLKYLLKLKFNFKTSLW
The subject of experiment [7] is ApcQ1405X/KrasG13D/p53Q97X small intestinal organoids. The experiment can be described thus: Organoid viability. As to conditions: six days. The format is cell-based, mouse.
The test system of a further experiment is H23 cells. The experiment is described as follows: Colony forming assay, H23. The format is cell-based, human.
The target in a further experiment is PARP2 (Homo sapiens, UniProt Q9UGN5). The experiment can be described thus: PARP2 inhibition. The format is biochemical. As to conditions: Fig. S9.
Sequence of PARP2 (Q9UGN5 whole entry, species assumed): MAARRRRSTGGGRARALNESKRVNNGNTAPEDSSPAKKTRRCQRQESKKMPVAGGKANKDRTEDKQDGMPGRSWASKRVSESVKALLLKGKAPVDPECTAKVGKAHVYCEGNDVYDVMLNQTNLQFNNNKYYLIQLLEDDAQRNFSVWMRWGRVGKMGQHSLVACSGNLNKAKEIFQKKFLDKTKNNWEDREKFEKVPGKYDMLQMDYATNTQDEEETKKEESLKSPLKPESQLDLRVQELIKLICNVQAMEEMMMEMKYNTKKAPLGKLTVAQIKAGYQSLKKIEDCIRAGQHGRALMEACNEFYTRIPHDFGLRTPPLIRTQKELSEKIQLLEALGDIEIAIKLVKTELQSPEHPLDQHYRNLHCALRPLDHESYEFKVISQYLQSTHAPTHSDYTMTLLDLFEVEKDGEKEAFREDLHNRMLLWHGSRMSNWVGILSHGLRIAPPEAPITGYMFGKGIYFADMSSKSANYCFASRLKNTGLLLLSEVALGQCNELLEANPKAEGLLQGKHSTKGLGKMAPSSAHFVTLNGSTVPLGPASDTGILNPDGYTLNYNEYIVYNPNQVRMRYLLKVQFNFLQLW
In the next experiment the test system is AXIN1 in DLD1 cells. The experiment can be described thus: Western blot of endogenous AXIN1 in TNKS1 isogenic DLD1 cells. The format is cell-based. As to conditions: 500nM or 250nM, 24h. A digest of the protocol:
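DLD1 TNKS1-edited clones made by Cas9 and TNKS1 sgRNA transduction with drug selection, then single-cell cloning by limiting dilution. For blotting, 700,000 cells/well were allowed to adhere 24h and treated with compound for 24h. Lysis in RIPA buffer on ice for 20 min; 20 µg protein per sample blotted for AXIN1; band intensity quantified.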

For experiment [8], the system named is TOPFlash reporter in DLD1 cells. The experiment can be described thus: TOPFlash WNT transcriptional reporter in TNKS1 isogenic DLD1 cells. The format is cell-based. To be noted: Homo sapiens, DLD-1, read-out: TOP-Flash reporter EC50.

Take `CS(=O)(=O)c1ccc(-c2nnc(/C=C/c3nnc(-c4ccc(C#N)cc4)o3)n2-c2ccccc2Cl)nc1` [G007-LK, reference compound]: in experiment [1], the “transcriptional response (RNA-seq), Tnks1 KO” value is on record as “broad transcriptional changes” and the “transcriptional response (RNA-seq), Tnks1 WT” value is “broad transcriptional changes”. Also, in [2], the “organoid proliferation (organoid area and AlamarBlue)” value was “robust suppression of proliferation across all Tnks1 genotypes”. Further, the “organoid growth over 20 days” value in [3] (ApcQ1405X organoids) was “robust suppression of organoid growth”. Moreover, the “colony formation, OVCAR4” value with OVCAR4 cells (OVCAR4, 250nM, with or without Palbociclib) is “sensitive”.

For orientation: EC50 means the concentration at which the effect is half-maximal. Regarding `COc1cc(-c2ccccc2)ncc1C(=O)Nc1ccc2c(=O)[nH]c(-c3ccc(C(C)(C)O)cc3)nc2c1` [TDI-012804, COC1=C(C=NC(=C1)C1=CC=CC=C1)C(=O)NC1=CC=C2C(=O)NC(=NC2=C1)C1=CC=C(C=C1)C(C)(C)O], the “AXIN1 protein (western blot), SW403” value in the experiment with AXIN1 in SW403 cells is “induced AXIN1 stabilization to similar levels as the pan-TNKS inhibitor G007-LK”. In [1], the “transcriptional response (RNA-seq), Tnks1 KO” value is “near-identical overall transcriptional response to G007-LK treated cultures” and the “transcriptional response (RNA-seq), Tnks1 WT” value is reported as “no significant gene expression changes”. Further, the “toxicity to Tnks1 KO compared to Tnks1 WT AKP-G12D organoids” value in experiment [4] was “selectively toxic”. In the experiment with AXIN1 in H23 cells, the “AXIN1 protein (western blot), H23” value was “did not induce AXIN1 stabilization”. The “effect of L1136Y mutation on potency against TNKS2” value in experiment [5] is on record as “significantly reduced the potency”. Also, the “AXIN1 protein (western blot), TNKS1 KO” value in experiment [6] (TNKS1 KO DLD1, 250nM) is given as “increased AXIN1 protein”. For the same molecule, the “AXIN1 protein (western blot), TNKS1 KO/TNKS2 WT” value in [6] (TNKS1 KO DLD1 expressing TNKS2 WT cDNA, 250nM) is on record as “increased AXIN1 protein”. Besides, the “inhibition of PARP3” value at PARP3 is reported as “no inhibition”. Besides, the “inhibition of PARP1” value against PARP1 was “no inhibition”. Further, in experiment [7], the “toxicity to Tnks1 KO compared to Tnks1 WT AKP-G13D organoids” value is on record as “selectively toxic”. For the same molecule, the “organoid proliferation over 20 days, Tnks1 HET” value in experiment [3] (ApcQ1405X Tnks1 HET organoids) is recorded as “significant reduction in proliferation”. Also, in experiment [3] (ApcQ1405X Tnks1 KO organoids), the “organoid proliferation over 20 days, Tnks1 KO” value is given as “significant reduction in proliferation”. The “colony formation, OVCAR4 TNKS1-depleted” value in the experiment on OVCAR4 cells (OVCAR4 shTNKS1, 250nM) is given as “significantly reduced”. Moreover, in the experiment with H23 cells (8p diploid H23, 250nM), the “colony formation, H23” value is on record as “nor suppress colony formation”. For the same molecule, the “colony formation, H23 with suppression of TNKS1” value in the experiment on H23 cells (H23 shTNKS1, 250nM, further enhanced with Palbociclib) is “significant sensitization”. For the same molecule, the “inhibition of PARP2” value on PARP2 was “no inhibition”. Moreover, the “endogenous AXIN1 protein (western blot), TNKS1 HET” value in the experiment with AXIN1 in DLD1 cells (DLD1 TNKS1 HET) is on record as “marked stabilization”. Further, the “endogenous AXIN1 protein (western blot), TNKS1 KO” value with AXIN1 in DLD1 cells (DLD1 TNKS1 KO) is given as “marked stabilization”. Further, the “endogenous AXIN1 protein (western blot), TNKS1 diploid” value in the experiment with AXIN1 in DLD1 cells (DLD1 TNKS1 diploid controls) is given as “minimal increase”. Moreover, the EC50 in experiment [8] was below 100 nM.
